Rad51 HR inh – Rad51 (human) homologous recombination inhibition; inhibition, % at 10 µM; Q06609; hRad51 DNA strand exchange, fluorescence dequenching; 0.085% of 200,000 active;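 active = inhibition above 40% at the single screening dose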
Target sequence (Q06609 whole entry, looked up): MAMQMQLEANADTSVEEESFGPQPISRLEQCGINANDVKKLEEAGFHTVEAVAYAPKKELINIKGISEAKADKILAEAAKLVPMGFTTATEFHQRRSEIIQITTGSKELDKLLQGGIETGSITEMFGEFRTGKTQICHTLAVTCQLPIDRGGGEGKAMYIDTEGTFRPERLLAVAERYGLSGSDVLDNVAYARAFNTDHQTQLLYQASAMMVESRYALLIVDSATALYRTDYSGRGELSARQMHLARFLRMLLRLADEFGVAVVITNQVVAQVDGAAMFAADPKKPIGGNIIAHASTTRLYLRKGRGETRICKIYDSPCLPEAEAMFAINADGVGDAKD
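material = hRad51 filaments on single-stranded DNA | reagent = Donor/quencher-labelled 47-bp dsDNA substrate | compound = 10 µM final, single point | schedule = strand-exchange reaction 15 min at room temperature | measured by = fluorescein emission 520 nm, excitation 485 nm | read-out basis = % inhibition versus plate control and blank means | benchmarks = plate controls and plate blanks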
FLuc act counter – affects firefly luciferase, flagging false hits in luciferase stimulation screens. 200,000 tested, under 10 active. ATPlite luciferase biochemical, luminescence, 10 min; 0 = ATP-free wells, 1 = DMSO control. P08659. AID 1027. activation factor at 10 µM;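 active = luciferase activation factor, scaled between plate controls, of at least 2 with compound at 10 µM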
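Assay system: Luciferase/luciferin reagent mix; Medium: PBS as buffer for the ATP substrate; Dosing: test compounds dosed from 2 mM stocks in 100% DMSO; Times: 10 min, room temperature; Signal: luminescence from luciferase reaction; Read-out: luciferase activation; Controls: No-ATP low control, compound-free enzyme-plus-ATP high control.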
FLuc inh counter – counter-screen for luciferase assay inhibitors: firefly luciferase inhibition. AID 1006. P08659. ATPLite firefly luciferase biochemical luminescence, 10 min. inhibition, % at 10 µM. 1.5% of 200,000 active;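 active = inhibition above about 50% when tested at 10 µM, limit read from the data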
NF-kB expr up – raises NF-kB expression in human neuronal cells. NF-kB reporter expression; hits give high values. fold change at 12.5 µM. 1.6% of 190,000 active; in the data active = fold change above about 3.3
APP 5'UTR act – activates APP 5'UTR luciferase reporter; SH-SY5Y APP 5'UTR luciferase reporter, luminescence; zero percent = DMSO vehicle wells; activation, % at 2 µM; 1% of 190,000 active;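 active = activation above a set limit, based on mean plus 3 SD of controls, cut at about 140% in these data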
STAT1 activator – STAT1 signaling activation; NIH 3T3 STAT1-luciferase reporter, IFN-gamma, luminescence; 100% = IFN-gamma alone, no compound; activation (% of control), % at 5.5 µM; 2.6% of 200,000 active;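 active = activation above the screen-wide mean activation plus 3 SD, cut at about 130% in these data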
Numbers stand for hits; 0 = inactive; - = not tested or not shown. Only some compounds are listed: those with a hit (about 3.9% of all), similar ones and a draw of the others.

SMILES	Rad51 HR inh	FLuc act counter	FLuc inh counter	NF-kB expr up	APP 5'UTR act	STAT1 activator
COc1ccc(-n2ncc3c(NCc4ccccn4)ncnc32)cc1	0	0	0	0	0	0
Oc1csc(Cc2nc(-c3ccc(-c4ccccc4)cc3)cs2)n1	0	0	0	0	0	0
CSC(=Nc1ccc(Cl)cc1)N[n+]1ccccc1	-	0	0	0	0	0
CC/C=C/C(=O)N1CC2(CC(c3cccc(NC(=O)COc4ccc(Cl)cc4)c3)=NO2)C[C@H]1C(N)=O (stereo partly drawn)	0	-	-	-	-	-
Cc1cc(OCc2nc(-c3cccs3)no2)cc(C)c1Cl	0	0	0	0	0	0
Cc1cccc(NC(=S)c2nc3ccccc3s2)c1	-	0	0	3.89	205.1	143.3
Cc1occc1C(=O)N/N=C/C(Br)=C/c1ccccc1	0	0	0	6.44	154.8	148.4
CCCn1c(C)cs/c1=N\C(=S)Nc1ccccc1	0	0	0	0	0	0
CCOC(=O)c1c(NC(=O)C(=O)N/N=C/c2ccccc2O)sc2c1CCCCC2	0	0	0	0	0	0
Cc1ccc(NC(=O)c2ccc(CSc3nccc(C)n3)cc2)cc1	0	0	0	0	0	0
Cc1nc(N/N=C/c2ccccn2)sc1C	0	0	94	0	0	0
COC(=O)c1ccc(COn2nnc3ccccc32)cc1	0	0	0	5.4	200	0
O=C(Nc1ccc2c(c1)OCO2)OCc1ccccc1	-	0	0	5.1	140	135
CCOc1cc(/C=N/O)ccc1OCc1ccc(F)cc1	0	0	0	0	0	0
COc1ccccc1C(=O)Nc1ccc2c(c1)nc1n2CCSC1	0	0	78	0	0	0
NC(=O)C1CCN(C(=O)Nc2ccccc2)CC1	0	-	-	0	0	0
Cc1cccc(-n2ncc3c(NC(C)C)ncnc32)c1	0	0	63.2	4.97	158.2	150.1
O=C(NCc1cccnc1)C1COc2ccccc2O1 (stereo not drawn)	-	0	0	0	0	0
CC[C@@H]1CC=C[C@H]2[C@H]1C(=O)N(Cc1ccccc1)[C@H]2c1ccc2ccccc2c1	0	-	-	-	-	-
Cc1ccc([N+](=O)[O-])cc1-c1ccc(/C=C(\C#N)c2[nH]nc(N)c2C#N)o1	0	0	0	0	0	140
c1ccc(-c2noc(-c3cccc4ccccc34)n2)nc1	0	0	77	0	0	0
Cc1ccc(/C=C2/SC(=O)NC2=S)o1	0	0	0	0	0	0
COc1ccc2c(=O)c(-c3nc(C)cs3)coc2c1	0	0	78	5.9	0	0
Cc1ccc(C(=O)Nc2ncc3c(Cl)cccc3n2)cc1	0	0	94	0	141	0
O=S(=O)(Nc1nc2c(s1)CCCC2)c1ccc(F)cc1	0	0	0	0	0	0
SMILES	Rad51 HR inh	FLuc act counter	FLuc inh counter	NF-kB expr up	APP 5'UTR act	STAT1 activator
CC1(C)CC(CCNC(=O)CCl)(c2ccccc2)CCO1 (stereo not drawn)	0	-	-	-	-	-
O=[N+]([O-])c1ccc(-c2cc(-c3ccc(Cl)cc3)n[nH]2)cc1	-	0	0	0	0	137.8
CCc1nc(Nc2ccncc2)c2oc3ccccc3c2n1	0	0	0	3.6	0	0
CCOC(=O)C(C)On1c(-c2ccccc2)nc2ccc([N+](=O)[O-])cc21 (stereo not drawn)	0	0	0	0	0	132
CCCCN1C=CC(=C2C(=O)c3ccccc3C2=O)C=C1	0	0	97.5	0	0	0
Cc1cc(Cl)n2c(nc3cc(F)c(F)cc32)c1C#N	0	0	0	0	0	131.4
N#C/C(=N\Nc1ccc([N+](=O)[O-])cc1)C(N)=S	0	-	-	-	-	-
O=[N+]([O-])c1cc(CN2CCCC2)ccc1Sc1ccc(Cl)cc1	0	0	0	0	0	0
O=C(c1c(F)cccc1F)N1CCN=C1SCc1ccccc1	0	-	-	-	-	-
O=C1C=C(Nc2ccccc2)C(=O)c2ccccc21	0	0	0	8.2	140	132
CC(Cl)c1cc(-c2ncc(C(F)(F)F)cc2Cl)no1 (stereo not drawn)	0	0	0	0	0	0
O=C(Oc1ccc(-c2cnc3ccccc3n2)cc1)c1ccc(Cl)c([N+](=O)[O-])c1	0	0	0	0	137.7	0
C/C(N)=C(/C#N)C(=O)COC(=O)CNC(=O)c1ccc(Cl)cc1Cl	0	0	0	0	0	0
Cc1cc(NCCCn2ccnc2)n2nc(C)c(-c3ccccc3)c2n1	0	0	0	0	0	0
O=c1[nH]cnc2cc(-c3ccccc3)sc12	0	0	0	0	0	0

From PubChem
